The source made the active and inactive calls. No cut-off for these calls is given here.
Assays:
U-937 [1] = assay: Cytotoxicity against human U937 cells by MTS assay after 24 hrs; assay type: functional, cell-based; conditions: U-937, 24 h
A-375 = assay: Cytotoxicity against human A375 cells by MTS assay after 24 hrs; assay type: functional, cell-based; conditions: A-375, 24 h
Jurkat [2] = assay: Cytotoxicity against human Jurkat cells by MTS assay after 24 hrs; assay type: functional, cell-based
[3] = Cytotoxicity against human […] cells by MTS assay after 24 hrs; assay type: functional, cell-based
U-937 [4] = assay: Effect on U937 cell morphology assessed as irregular membrane protrusions at 0.39 ug/ml after 24 hrs; assay type: functional, cell-based; conditions: Homo sapiens
Outline: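 U937 cells (1.0 × 10⁴) exposed to compounds at 0.39 µg/mL for 24 h, with DMSO vehicle as control. Examined by brightfield light microscopy at 1000× magnification.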

MCF7 = assay: Cytotoxicity against human MCF7 cells by MTS assay after 24 hrs; assay type: functional, cell-based; conditions: MCF7, 24 h
HCT-116 = assay: Cytotoxicity against human HCT116 cells by MTS assay after 24 hrs; assay type: functional, cell-based; conditions: HCT-116, 24 h
PC-3 = assay: Cytotoxicity against human PC3 cells by MTS assay after 24 hrs; assay type: functional, cell-based; conditions: PC-3, 24 h
U-937 [5] = assay: Cell cycle arrest in human U937 cells assessed as increase in S and sub G1 phase accumulation at 1 uM; assay type: functional, cell-based
Outline: (§1)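 U937 cells treated 4 h or 24 h against DMSO vehicle, with 0.5 µM vinblastine sulfate as reference. Cells (2.0 × 10⁴) fixed in ice-cold 70% ethanol at -20 °C for 30 min to overnight. Stained 30 min at 37 °C with 40 µg/mL PI plus 100 µg/mL RNase A in PBS pH 7.4. DNA content read by flow cytometry and cell-cycle phase proportions calculated.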

Bos taurus = species: Bos taurus; assay: Inhibition of bovine neuronal tubulin polymerization at 10 uM
Outline: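 Polymerization followed 1 h at 37 °C by fluorescence, ex 360 ± 10 nm / em 440 ± 10 nm. Duplicate wells.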

U-937 [6] = assay: Effect on stability of microtubules in U937 cells assessed as alteration of microtubule organisation at 1.7 uM after 24 hrs; assay type: functional, cell-based; conditions: Homo sapiens
Outline: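 U937 cells (2.2 × 10⁵/mL) seeded, held 24 h, then exposed 24 h to 0.78 µg/mL (1.7 µM) compound. Controls: 2 µM vinblastine or 2.5% DMSO. […] Cells washed in PBS and imaged by confocal microscopy, excitation 488 nm, emission 500–540 nm.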

U-937 [7] = assay: Cell cycle arrest in human U937 cells assessed as increase in S and sub G1 phase accumulation at 2 uM; assay type: functional, cell-based; outline: as §1
Jurkat [8] = assay: Activation of caspase in Jurkat cells after 5 hrs relative to staurosporine; assay type: cell-based; conditions: Homo sapiens
Outline: (§2)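 Cells exposed to test compound for 5 h at 37 °C; 2 µM staurosporine as positive control. Apo-ONE homogeneous caspase-3/7 reagent then added for 1 h at room temperature. Fluorescence read at excitation 485 nm, emission 520 nm. Values normalized to staurosporine. Means ± SE of one representative experiment run in triplicate.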

U-937 [9] = assay: Activation of caspase in U937 cells after 5 hrs relative to staurosporine; assay type: cell-based; conditions: Homo sapiens; outline: as §2
Tubulin = assay: Displacement of [3H]colchicine from tubulin by scintillation proximity assay; assay type: protein-complex assay, Homo sapiens

With `COc1ccc(CN2C(=O)C(=O)c3ccc(Br)cc32)cc1` the IC50 (U-937 [1]) was 34100 nM.

`O=C1C(=O)N(Cc2ccc(I)cc2)c2c(Br)cc(Br)cc21` gave an IC50 (U-937 [1]) of 2300 nM, an IC50 (A-375) of 2400 nM and an IC50 (Jurkat [2]) of 580 nM. The IC50 [3] was 2920 nM, the Activity (U-937 [4]) was “Active” and the IC50 (MCF7) was 4.22 µM. For the same compound, the IC50 (HCT-116) was 3360 nM and the IC50 (PC-3) was 10.9 µM.

With `O=C1C(=O)N(Cc2ccc(Br)cc2)c2c(Br)cc(Br)cc21` the IC50 (U-937 [1]) was 630 nM, the IC50 (A-375) was 1220 nM and the IC50 (Jurkat [2]) was 630 nM. It also gave an IC50 [3] of 1900 nM, an IC50 (MCF7) of 5.27 µM and an IC50 (HCT-116) of 530 nM. For the same compound, the IC50 (PC-3) was 3.44 µM.

`O=C1C(=O)N(Cc2ccc([N+](=O)[O-])cc2)c2c(Br)cc(Br)cc21` showed an IC50 (U-937 [1]) of 890 nM, an IC50 (A-375) of 2500 nM and an IC50 (Jurkat [2]) of 890 nM. The IC50 [3] was 2750 nM, the IC50 (MCF7) was 4.32 µM and the IC50 (HCT-116) was 2700 nM.

In the case of `COc1ccc(CN2C(=O)C(=O)c3cc(Br)ccc32)cc1`, the IC50 (U-937 [1]) is reported as greater than 36100 nM.

For `O=C1C(=O)N(Cc2ccc(C(F)(F)F)cc2)c2c(Br)cc(Br)cc21`, the Activity (U-937 [5]) was “Active”, the Activity (Bos taurus) was “Active” and the Activity (U-937 [6]) was “Active”. The IC50 (U-937 [1]) was 800 nM, the IC50 (A-375) was 1250 nM and the IC50 (Jurkat [2]) was 690 nM. The IC50 [3] was 540 nM, the IC50 (MCF7) was 7.13 µM and the Activity (U-937 [7]) was “Active”. The Activity (Jurkat [8]) was “Active”, the IC50 (HCT-116) was 840 nM and the IC50 (PC-3) was 1.17 µM. For the same compound, the Activity (U-937 [9]) was “Active”.

Work on `COc1cccc(CN2C(=O)C(=O)c3cc(Br)cc(Br)c32)c1` yielded an IC50 (U-937 [1]) of 1760 nM, an IC50 (Jurkat [2]) of 2000 nM and an IC50 (MCF7) of 2.35 µM.

`COc1ccc(CN2C(=O)C(=O)c3ccccc32)cc1` gave an IC50 (U-937 [1]) greater than 46800 nM.

`COc1ccc(CN2C(=O)C(=O)c3cccc(Br)c32)cc1` showed an IC50 (U-937 [1]) of 17600 nM.

`CC(C)(C)c1ccc(CN2C(=O)C(=O)c3cc(Br)cc(Br)c32)cc1` showed an IC50 (U-937 [1]) of 1130 nM, an IC50 (A-375) of 890 nM and an IC50 (Jurkat [2]) of 660 nM. The IC50 [3] was 980 nM, the Activity (U-937 [4]) was “Active” and the IC50 (MCF7) was 2.64 µM. The IC50 (HCT-116) was 1660 nM and the IC50 (PC-3) was 3.06 µM.

In the case of `O=C1C(=O)N(Cc2ccc(C(F)(F)F)cc2)c2cc(Br)ccc21`, the IC50 (U-937 [1]) is reported as 5210 nM and the IC50 (Jurkat [2]) is reported as 5210 nM.

Work on `O=C1C(=O)N(Cc2ccccc2)c2c(Br)cc(Br)cc21` yielded an IC50 (U-937 [1]) of 1140 nM, an IC50 (Jurkat [2]) of 1140 nM and an IC50 (MCF7) of 7.09 µM.

`COCCN1C(=O)C(=O)c2cc(Br)cc(Br)c21` gave an IC50 (U-937 [1]) of 3440 nM, an IC50 (Jurkat [2]) of 8950 nM and an IC50 (MCF7) of 6.67 µM.

`COc1ccc(CN2C(=O)C(=O)c3c(Br)cccc32)cc1` showed an IC50 (U-937 [1]) greater than 36100 nM.

`C=CCN1C(=O)C(=O)c2cc(Br)cc(Br)c21` showed an IC50 (U-937 [1]) of 6670 nM.

For `Cc1ccc(CN2C(=O)C(=O)c3cc(Br)cc(Br)c32)cc1`, the Activity (U-937 [5]) was “Active”, the Activity (Bos taurus) was “Active” and the IC50 (U-937 [1]) was 490 nM. For the same compound, the IC50 (A-375) was 2000 nM, the IC50 (Jurkat [2]) was 490 nM and the IC50 [3] was 1910 nM. For the same compound, the IC50 (MCF7) was 11 µM, the Activity (U-937 [7]) was “Active” and the IC50 (HCT-116) was 1220 nM. It also gave an IC50 (PC-3) of 4.57 µM.

In the case of `COc1cc(-c2ccc3c(c2)NC(=O)/C3=C\c2ccc[nH]2)ccc1O`, the IC50 (Tubulin) is reported as 130 nM.

In the case of `O=C(O)c1ccc(CN2C(=O)C(=O)c3cc(Br)cc(Br)c32)cc1`, the IC50 (U-937 [1]) is reported as greater than 14200 nM, the IC50 (Jurkat [2]) is reported as greater than 14200 nM and the IC50 (MCF7) is reported as greater than 14.2 µM.

For `COC(=O)c1ccc(CN2C(=O)C(=O)c3cc(Br)cc(Br)c32)cc1`, the IC50 (U-937 [1]) was 1190 nM, the IC50 (Jurkat [2]) was 1190 nM and the IC50 (MCF7) was 9.05 µM.

Compound `O=C1C(=O)N(Cc2ccc(Cl)cc2)c2c(Br)cc(Br)cc21` has an IC50 (U-937 [1]) of 980 nM, an IC50 (A-375) of 1680 nM and an IC50 (Jurkat [2]) of 500 nM. The IC50 [3] was 2770 nM, the IC50 (MCF7) was 3.87 µM and the IC50 (HCT-116) was 1840 nM. It also gave an IC50 (PC-3) of 2.17 µM.

For `O=C1C(=O)N(Cc2ccc(-c3ccccc3)cc2)c2c(Br)cc(Br)cc21`, the Activity (Bos taurus) was “Active”, the IC50 (U-937 [1]) was 760 nM and the IC50 (A-375) was 1190 nM. It also gave an IC50 (Jurkat [2]) of 740 nM, an IC50 [3] of 2060 nM and an IC50 (MCF7) of 4.88 µM. For the same compound, the IC50 (HCT-116) was 830 nM and the IC50 (PC-3) was 3.42 µM.

Work on `CC[C@]1(O)C[C@@H]2CN(CCc3c([nH]c4ccccc34)[C@@](C(=O)OC)(c3cc4c(cc3OC)N(C)[C@H]3[C@@](O)(C(=O)OC)[C@H](OC(C)=O)[C@]5(CC)C=CCN6CC[C@]43[C@@H]65)C2)C1` [VINBLASTINE] yielded an IC50 (U-937 [1]) of 6880 nM.

In the case of `CC(C)CCN1C(=O)C(=O)c2cc(Br)cc(Br)c21`, the IC50 (U-937 [1]) is reported as 2400 nM, the IC50 (Jurkat [2]) is reported as 3470 nM and the Activity (U-937 [4]) is reported as “Active”. It also gave an IC50 (MCF7) of 7.49 µM.

With `O=C1C(=O)N(C/C=C/c2ccccc2)c2c(Br)cc(Br)cc21` the Activity (Bos taurus) was “Active”, the IC50 (U-937 [1]) was 2370 nM and the IC50 (Jurkat [2]) was 1420 nM. The Activity (U-937 [4]) was “Active” and the IC50 (MCF7) was 7.81 µM.

For `O=C1C(=O)N(Cc2ccccc2[N+](=O)[O-])c2c(Br)cc(Br)cc21`, the IC50 (U-937 [1]) was 2270 nM and the IC50 (MCF7) was 3.18 µM.

From ChEMBL document CHEMBL1148827, “An investigation into the cytotoxicity and mode of action of some novel N-alkyl-substituted isatins” (J Med Chem, 2007)
